# Assay results published in ChEMBL document CHEMBL1135528, “Monocyclic human tachykinin NK-2 receptor antagonists as evolution of a potent bicyclic antagonist: QSAR and site-directed mutagenesis studies” (J Med Chem, 2002).
# Positions count from the first letter of the chain named. Activity calls are given as the source filed them. The rule behind the calls is not given here. *1 amine or outer side, *2 acyl side, *3 side chain or, on linkers, in order; H or OH if unused. Where a SMILES comes first, the peptide text is derived from it. Bridges are numbered along the chain shown (N, C = ends). [ ]: non-standard residue; d: D form. Suc = O=C(CCC(=O)[*:2])[*:1]; Dap = NC[C@H](N)C(=O)O
# Tests used:
# [1] = target: T1, Substance-K receptor (Homo sapiens, UniProt P21452); assay: Inhibitory affinity constant (pKi) against tachykinin receptor 2 (NK-2R) using heterologous competition experiments
# T1 sequence (P21452 whole entry): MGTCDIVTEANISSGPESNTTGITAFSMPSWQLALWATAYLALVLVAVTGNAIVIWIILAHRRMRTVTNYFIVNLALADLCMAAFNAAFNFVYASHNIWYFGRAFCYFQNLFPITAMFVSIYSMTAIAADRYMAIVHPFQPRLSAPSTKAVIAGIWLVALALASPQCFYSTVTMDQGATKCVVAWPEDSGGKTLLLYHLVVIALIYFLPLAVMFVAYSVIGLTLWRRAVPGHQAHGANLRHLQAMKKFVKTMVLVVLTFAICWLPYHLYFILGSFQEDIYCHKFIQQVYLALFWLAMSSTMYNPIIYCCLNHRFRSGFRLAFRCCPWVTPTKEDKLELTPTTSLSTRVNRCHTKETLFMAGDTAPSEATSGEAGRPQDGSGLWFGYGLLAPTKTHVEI
# Method in brief: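 Buffer was 50 mM Tris-HCl pH 7.4. Competitors ranged 0.3 pM–10 μM. Filter-bound radioactivity was counted, and pKi was obtained by fitting competition curves. Mean ± sem of duplicate experiments.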
# [2] = test system: Substance-K receptor (Homo sapiens), P21452 [F112A]
# [3] = test system: Substance-K receptor (Homo sapiens), P21452 [F293A]
# [4] = test system: T2, Substance-K receptor (Homo sapiens), P21452 [Y266F]
# T2 sequence (whole entry): T1 sequence (P21452 whole entry) with Y266F
# [5] = test system: Substance-K receptor (Homo sapiens), P21452 [N110A]
# [6] = test system: T3, Substance-K receptor (Homo sapiens), P21452 [W263A]
# T3 sequence (whole entry): T1 sequence (P21452 whole entry) with W263A
# [7] = test system: Substance-K receptor (Homo sapiens), P21452 [Y269F]
# [8] = test system: Substance-K receptor (Homo sapiens), P21452 [Y289F]
# [9] = test system: Substance-K receptor (Homo sapiens), P21452 [T171A]
# [10] = test system: Substance-K receptor (Homo sapiens), P21452 [Y169A]
# [11] = test system: Substance-K receptor (Homo sapiens), P21452 [Y289T]
# [12] = test system: Substance-K receptor (Homo sapiens), P21452 [Y206F]
# [13] = test system: T4, Substance-K receptor (Homo sapiens), P21452 [C167A]
# T4 sequence (whole entry): T1 sequence (P21452 whole entry) with C167A
# [14] = test system: T5, Substance-K receptor (Homo sapiens), P21452 [S170A]
# T5 sequence (whole entry): T1 sequence (P21452 whole entry) with S170A
# [15] = test system: Substance-K receptor (Homo sapiens), P21452 [H198A]
# [16] = test system: Substance-K receptor (Homo sapiens), P21452 [Y107A]
# [17] = test system: Substance-K receptor (Homo sapiens), P21452 [Y269A]
# [18] = test system: Substance-K receptor (Homo sapiens), P21452 [I202F]
# [19] = test system: Substance-K receptor (Homo sapiens), P21452 [Q166A]
# Sequence of Substance-K receptor (Homo sapiens), P21452 [Q166A] (P21452 whole entry Q166A): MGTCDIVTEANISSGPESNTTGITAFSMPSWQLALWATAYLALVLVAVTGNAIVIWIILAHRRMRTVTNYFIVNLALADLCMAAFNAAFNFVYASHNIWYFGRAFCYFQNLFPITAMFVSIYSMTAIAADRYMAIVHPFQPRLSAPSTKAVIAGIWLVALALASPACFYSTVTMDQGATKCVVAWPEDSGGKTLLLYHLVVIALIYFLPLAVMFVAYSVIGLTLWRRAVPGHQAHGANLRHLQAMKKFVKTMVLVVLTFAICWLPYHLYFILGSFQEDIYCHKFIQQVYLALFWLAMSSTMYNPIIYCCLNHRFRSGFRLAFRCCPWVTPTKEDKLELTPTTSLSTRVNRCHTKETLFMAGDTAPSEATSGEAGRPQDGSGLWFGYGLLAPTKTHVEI
# Sequence of Substance-K receptor (Homo sapiens), P21452 [H198A] (P21452 whole entry H198A): as the sequence (P21452 whole entry Q166A) above, with A166Q, H198A counted along it
# Sequence of Substance-K receptor (Homo sapiens), P21452 [Y169A] (P21452 whole entry Y169A): as the sequence (P21452 whole entry Q166A) above, with A166Q, Y169A counted along it
# Sequence of Substance-K receptor (Homo sapiens), P21452 [Y269F] (P21452 whole entry Y269F): as the sequence (P21452 whole entry Q166A) above, with A166Q, Y269F counted along it
# Sequence of Substance-K receptor (Homo sapiens), P21452 [F293A] (P21452 whole entry F293A): as the sequence (P21452 whole entry Q166A) above, with A166Q, F293A counted along it
# Sequence of Substance-K receptor (Homo sapiens), P21452 [T171A] (P21452 whole entry T171A): as the sequence (P21452 whole entry Q166A) above, with A166Q, T171A counted along it
# Sequence of Substance-K receptor (Homo sapiens), P21452 [Y107A] (P21452 whole entry Y107A): as the sequence (P21452 whole entry Q166A) above, with Y107A, A166Q counted along it
# Sequence of Substance-K receptor (Homo sapiens), P21452 [Y289T] (P21452 whole entry Y289T): as the sequence (P21452 whole entry Q166A) above, with A166Q, Y289T counted along it
# Sequence of Substance-K receptor (Homo sapiens), P21452 [Y289F] (P21452 whole entry Y289F): as the sequence (P21452 whole entry Q166A) above, with A166Q, Y289F counted along it
# Sequence of Substance-K receptor (Homo sapiens), P21452 [N110A] (P21452 whole entry N110A): as the sequence (P21452 whole entry Q166A) above, with N110A, A166Q counted along it
# Sequence of Substance-K receptor (Homo sapiens), P21452 [Y206F] (P21452 whole entry Y206F): as the sequence (P21452 whole entry Q166A) above, with A166Q, Y206F counted along it
# Sequence of Substance-K receptor (Homo sapiens), P21452 [Y269A] (P21452 whole entry Y269A): as the sequence (P21452 whole entry Q166A) above, with A166Q, Y269A counted along it
# Sequence of Substance-K receptor (Homo sapiens), P21452 [F112A] (P21452 whole entry F112A): as the sequence (P21452 whole entry Q166A) above, with F112A, A166Q counted along it
# Sequence of Substance-K receptor (Homo sapiens), P21452 [I202F] (P21452 whole entry I202F): as the sequence (P21452 whole entry Q166A) above, with A166Q, I202F counted along it
compound,measurement,setting,value
N[C@H]1CC(=O)NC[C@@H](Cc2ccccc2)NC(=O)[C@H](Cc2ccccc2)NC(=O)[C@H](Cc2c[nH]c3ccccc23)NC1=O,Ki,[1],3.16 nM
NCCCC(=O)N[C@H]1CC(=O)N[C@@H](Cc2c[nH]c3ccccc23)C(=O)N[C@@H](Cc2ccccc2)C(=O)N[C@H](Cc2ccccc2)CNC1=O,Ki,[1],7.94 nM
O=C1CCC(=O)N[C@@H](Cc2c[nH]c3ccccc23)C(=O)N[C@@H](Cc2ccccc2)C(=O)N[C@H](Cc2c[nH]c3ccccc23)CN1,Ki,[1],3.16 nM
C=CCOC(=O)[C@@H]1CC(=O)N[C@@H](Cc2c[nH]c3ccccc23)C(=O)N[C@@H](Cc2ccccc2)C(=O)N[C@H](Cc2ccc(Cl)c(Cl)c2)C(=O)N1,Ki,[1],316 nM
O=C1C[C@H](NC(=O)[C@]2(O)C[C@@H](O)[C@@H](O)[C@H](O)C2)C(=O)NC[C@@H](Cc2ccccc2)NC(=O)[C@H](Cc2ccccc2)NC(=O)[C@H](Cc2c[nH]c3ccccc23)N1,Ki,[1],6.31 nM
O=C(N[C@H]1CCCCN(Cc2ccccc2)C(=O)[C@H](Cc2ccccc2)NC(=O)[C@H](Cc2c[nH]c3ccccc23)NC1=O)OCc1ccccc1,Ki,[1],5.01 nM
O=C1C[C@H](NCc2nn[nH]n2)C(=O)NC[C@@H](Cc2ccccc2)NC(=O)[C@H](Cc2ccccc2)NC(=O)[C@H](Cc2c[nH]c3ccccc23)N1,Ki,[1],1.58 nM
NC(=O)[C@@H]1CNC(=O)CCC(=O)N[C@@H](Cc2c[nH]c3ccccc23)C(=O)N[C@@H](Cc2ccccc2)C(=O)N1 (Trp-Phe-[Dap]-NH2; linker N-3 via Suc),Ki,[1],3980 nM
O=C1CCCNC(=O)[C@@H](Cc2ccccc2)NC(=O)[C@H](Cc2ccccc2)NC(=O)[C@H](Cc2c[nH]c3ccccc23)N1,Ki,[1],316 nM
O=C1C[C@@H](NC(=O)CN2CCOCC2)C(=O)NC[C@@H](Cc2ccccc2)NC(=O)[C@H](Cc2ccccc2)NC(=O)[C@H](Cc2c[nH]c3ccccc23)N1,Ki,[1],0.316 nM
O=C(O)CCC(=O)N[C@H]1CC(=O)N[C@@H](Cc2c[nH]c3ccccc23)C(=O)N[C@@H](Cc2ccccc2)C(=O)N[C@H](Cc2ccccc2)CNC1=O,Ki,[1],12.6 nM
O=C1C[C@H](N2CCOCC2)C(=O)NC[C@@H](Cc2ccccc2)NC(=O)[C@H](Cc2ccccc2)NC(=O)[C@H](Cc2c[nH]c3ccccc23)N1,Ki,[1],0.794 nM
N[C@H]1CC(=O)N[C@@H](Cc2c[nH]c3ccccc23)C(=O)N[C@@H](Cc2ccccc2)C(=O)N[C@H](Cc2ccccc2)CNC1=O,Ki,[1],3.16 nM
O=C1C[C@@H](NC(=O)CN2CCC(N3CCCCC3)CC2)C(=O)NC[C@H](Cc2ccccc2)NC(=O)[C@H](Cc2ccccc2)NC(=O)[C@H](Cc2c[nH]c3ccccc23)N1,Ki,[1],0.398 nM
O=C1C[C@@H](C(=O)O)NC(=O)[C@@H](Cc2ccc(Cl)c(Cl)c2)NC(=O)[C@H](Cc2ccccc2)NC(=O)[C@H](Cc2c[nH]c3ccccc23)N1,Ki,[1],398 nM
O=C1C[C@@H](N2CCOCC2)C(=O)NC[C@@H](Cc2ccccc2)NC(=O)[C@H](Cc2ccccc2)NC(=O)[C@H](Cc2c[nH]c3ccccc23)N1,Ki,[1],0.158 nM
N=C(N)NCC(=O)N[C@H]1CC(=O)N[C@@H](Cc2c[nH]c3ccccc23)C(=O)N[C@@H](Cc2ccccc2)C(=O)N[C@H](Cc2ccccc2)CNC1=O,Ki,[1],3.98 nM
CSCC[C@H](NC(=O)[C@H](CC(C)C)NC(=O)CNC(=O)[C@@H](NC(=O)[C@H](Cc1ccccc1)NC(=O)[C@H](CO)NC(=O)[C@H](CC(=O)O)NC(=O)[C@@H](NC(=O)[C@H](CCCCN)NC(=O)[C@@H](N)Cc1c[nH]cn1)[C@@H](C)O)C(C)C)C(N)=O,KD/Ki,[2],10.7 nM
same,KD/Ki,[3],40 nM
same,KD/Ki,[4],2.8 nM
same,UB,[5],inactive
same,UB,[6],inactive
same,KD/Ki,[7],5.3 nM
same,KD/Ki,[8],2 nM
same,KD/Ki,[9],5.9 nM
same,UB,[10],inactive
same,UB,[11],inactive
same,KD/Ki,[12],5.9 nM
same,UB,[13],inactive
same,KD/Ki,[14],1.9 nM
same,UB,[15],inactive
same,KD/Ki,[16],0.5 nM
same,UB,[17],inactive
same,KD/Ki,[18],2.1 nM
same,KD/Ki,[19],6.6 nM
